Activity calls are given as the source filed them. The rule behind the calls is not given here.

In one assay the test system is HT-29. Put plainly: Antiproliferative activity against human HT-29 cells assessed as cell growth inhibition after 48 hrs by sulforhodamine B assay. Format: functional, cell-based. The note with it: HT-29, 48 h. A digest of the protocol: (§1)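 NCI-style SRB screen with minor changes. Cells seeded per well in DMEM with 5% FBS: HT-29 4.0 x 10^3, M21 3.0 x 10^3, MCF-7 2.5 x 10^3, HT-1080 2.5 x 10^3. After 24 h, serially diluted drug was added at 50 µM to 1 nM final, DMSO <0.5%, for 48 h. Fixed with cold TCA, stained with SRB, read at 530–568 nm against plates fixed on treatment day. At least two experiments in triplicate, CV <10%.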

The test system of assay [1] is M21. The assay can be described thus: Antiproliferative activity against human M21 cells assessed as cell growth inhibition after 48 hrs by sulforhodamine B assay. In kind it is functional, cell-based. The note with it: M21, 48 h. A digest of the protocol:
as §1

The next assay concerns MCF7. The assay can be described thus: Antiproliferative activity against human MCF7 cells assessed as cell growth inhibition after 48 hrs by sulforhodamine B assay. Format: functional, cell-based. The note with it: MCF7, 48 h. A digest of the protocol:
as §1

Assay [2] can be described thus: Antiproliferative activity against human HT1080 cells assessed as cell growth inhibition after 48 hrs by sulforhodamine B assay. Format: functional, cell-based. The note with it: HT-1080, 48 h.
In assay [3] the test system is M21. The assay can be described thus: Induction of cell cycle arrest in human M21 cells assessed as cells accumulation at subG1 phase at 760 nM after 24 hrs by flow cytometry (reference value: 1.2%). In kind it is functional.
The test system of assay [4] is M21. The assay can be described thus: Induction of cell cycle arrest in human M21 cells assessed as cells accumulation at G0/G1 phase at 760 nM after 24 hrs by flow cytometry (reference value: 54.5%). Format: functional.
The subject of assay [5] is M21. The assay can be described thus: Induction of cell cycle arrest in human M21 cells assessed as cells accumulation at S phase at 760 nM after 24 hrs by flow cytometry (reference value: 22.2%). Format: functional.
The subject of assay [6] is M21. The assay can be described thus: Induction of cell cycle arrest in human M21 cells assessed as cells accumulation at G2/M phase at 760 nM after 24 hrs by flow cytometry (reference value: 22.1%). In kind it is functional.
Assay [7] addresses T1, Tubulin beta (Homo sapiens) (UniProt P68371+Q9H4B7+Q13509+P04350+Q3ZCM7+P07437+Q13885+Q9BVA1+Q9BUF5+A6NNZ2). The assay can be described thus: Binding affinity to Tubulin beta in human M21 cells assessed as tubulin acylation at 1500 nM after 24 hrs by electrophoretic mobility shift assay. In kind it is cell-based.
The target in assay [8] is T1, Tubulin beta (Homo sapiens). The assay can be described thus: Binding affinity to Tubulin beta in human M21 cells assessed as tubulin acylation at 3100 nM after 24 hrs by electrophoretic mobility shift assay. In kind it is cell-based.
Assay [9] has as its system M21. Put plainly: Induction of microtubule depolymerization and cytoskeleton disruption in human M21 cells at 760 nM after 16 hrs by immunofluorescence assay.
In assay [10] the test system is M21. The assay can be described thus: Induction of cell cycle arrest in human M21 cells assessed as cells accumulation at subG1 phase at 24 nM after 24 hrs by flow cytometry (reference value: 1.2%). In kind it is functional.
For assay [11], the system named is M21. The assay can be described thus: Induction of cell cycle arrest in human M21 cells assessed as cells accumulation at G0/G1 phase at 24 nM after 24 hrs by flow cytometry (reference value: 54.5%). Format: functional.
For assay [12], the system named is M21. The assay can be described thus: Induction of cell cycle arrest in human M21 cells assessed as cells accumulation at S phase at 24 nM after 24 hrs by flow cytometry (reference value: 22.2%). Format: functional.
The test system of assay [13] is M21. The assay can be described thus: Induction of cell cycle arrest in human M21 cells assessed as cells accumulation at G2/M phase at 24 nM after 24 hrs by flow cytometry (reference value: 22.1%). In kind it is functional.
For assay [14], the system named is M21. The assay can be described thus: Induction of microtubule depolymerization and cytoskeleton disruption in human M21 cells at 24 nM after 24 hrs by immunofluorescence assay. In kind it is functional, cell-based.

Consider `O=C(NCCCl)Nc1ccc(/C=C\c2cccc(Cl)c2)cc1`, for which the half-maximal inhibitory concentration (IC50) with HT-29 stood at 0.13 µM; in the assay with M21 [1], 0.17 µM; in the assay on MCF7 it was 0.2 µM; in [2], 0.17 µM. In addition, the Activity with M21 [3] is on record as 2.2%; in the assay with M21 [4] it was 2.1%; in the assay on M21 [5], 3.7%; in the assay with M21 [6], 92%. Also, the result (in [7]; in [8]; in the assay with M21 [9]) was Active.

`COc1cc2c(c(OC)c1OC)-c1ccc(OC)c(=O)cc1[C@@H](NC(C)=O)CC2` [COLCHICINE]: the Activity in the assay with M21 [10] amounted to 2.4%; in the assay with M21 [11], 27.9%; in the assay with M21 [12] it was 11.8%; in the assay on M21 [13] it was 57.9%. The result in the assay with M21 [14] was Active.
